The values that follow come from ChEMBL document CHEMBL3997769, “Discovery and preclinical evaluation of 7-benzyl-N-(substituted)-pyrrolo[3,2-d]pyrimidin-4-amines as single agents with microtubule targeting effects along with triple-acting angiokinase inhibition as antitumor agents” (Bioorg Med Chem, 2017).

Active and inactive are the calls of the source. The rule behind the calls is not given here.

Series [1] can be described thus: Toxicity in Balb/cJ mouse assessed as body weight loss administered once weekly measured every 2 days during compound dosing. The settings on record: in vivo. In a few lines:
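Female BALB/cJ mice, 8 weeks old, carrying orthotopic 4T1-Luc2-GFP allografts (7,500 cells in mammary fat pad #4). IP dosing at 1 mg/kg once weekly began one week after implantation, in 5% Pharmasolve/5% Solutol HS in normal saline. Body weight was reported as percent change at day 40 from starting weight, vs untreated controls, n = 9–10, by one-way ANOVA.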

For series [2], the system named is 4T1. The series can be described thus: Antitumor activity against luciferase/GFP-tagged mouse 4T1 cells implanted in Balb/cJ mouse assessed as reduction in lung metastasis at 1 mg/kg, ip administered once weekly by fluorescence microscopic method. It is filed as functional, organism-based. In a few lines:
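Orthotopic 4T1-Luc2-GFP allograft in the mammary fat pad of female BALB/cJ mice; IP treatment in 5% Pharmasolve/5% Solutol HS in saline began one week after implantation. At study end, lungs were excised from mice euthanized under isoflurane and imaged with a GFP-filter fluorescence dissecting microscope; GFP-positive metastases per lung counted. n = 9-10.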

A further series concerns Mus musculus. Description: Toxicity in Balb/cJ mouse implanted with luciferase/GFP-tagged mouse 4T1 cells assessed as body weight gain at 1 mg/kg, ip administered once weekly measured at day 40 post dose. It is filed as organism-based. The settings on record: in vivo.
Series [3] has as its system 4T1. The series can be described thus: Antitumor activity against luciferase/GFP-tagged mouse 4T1 cells implanted in Balb/CJ mouse assessed as reduction in primary tumor growth at 1 mg/kg, ip administered once in a week. The series is classed as functional, organism-based.
Series [4] can be described thus: Inhibition of bovine brain tubulin assembly preincubated for 15 mins followed by GTP addition measured for 20 mins by spectrophotometric method. Also on record: species or system Bos taurus.
In another series the test system is A-431. Description: Cytotoxicity against human A431 cells. The series is classed as functional, cell-based.
The test system of a further series is Chorioallantoic membrane. Description: Antiangiogenic activity in Leghorn chicken egg chorioallantoic membrane assessed as inhibition of human VEGF-165/bFGF-induced blood vessels formation measured after 40 hrs by microscopic method. The settings on record: Gallus gallus. It is filed as functional, tissue-based.
The next series relates to HeLa. Description: Growth inhibition of human HeLa cells measured after 96 hrs by sulforhodamine B assay. The series is classed as functional, cell-based. In a few lines:
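Exposed 96 h to varying compound concentrations in 0.5% DMSO. Cell protein measured by sulforhodamine B; IC50 = concentration halving the increase in cell protein versus untreated cultures.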
A general note: The SRB assay estimates cell density from bound dye.

Take `COc1cccc2c1C(=O)c1c(O)c3c(c(O)c1C2=O)C[C@@](O)(C(=O)CO)C[C@@H]3O[C@H]1C[C@H](N)[C@H](O)[C@H](C)O1` [DOXORUBICIN]: the MTD at 48 h in series [1] stood at 1 mg/kg. Moreover, the outcome in the series on 4T1 [2] was Active. The Activity result with Mus musculus is “Toxic”. For the same molecule, the result with 4T1 [3] was inactive.

Regarding `COc1ccc(N(C)c2nc(N)nc3c(Cc4ccccc4)c[nH]c23)cc1`, the results for the IC50 (in series [4]; in the series with A-431; in the series with Chorioallantoic membrane) were over 20 µM, 0.7 µM and 2.3 µM, respectively.

For the molecule `COc1ccc(Nc2nc(C)nc3c(Cc4ccccc4)cn(C)c23)cc1`, the IC50 (usually the concentration that gives 50% inhibition) in series [4] was over 20 µM; in the series with A-431, 2.3 µM; in the series with Chorioallantoic membrane, 8.7 µM.

Turning to `COc1ccc2c(c1)CCCN2c1nc(C)nc2c(Cc3ccccc3)cn(C)c12`, half-maximal inhibition in the series on HeLa (IC50) was put at 0.06 µM.
